Laboratory results as given in ChEMBL document CHEMBL2040767, “Development of Polar Adenosine A2A Receptor Agonists for Inflammatory Bowel Disease: Synergism with A2B Antagonists” (ACS Med Chem Lett, 2011).

How the values were obtained:
Adenosine receptor A1 [1] = molecular target: T1, Adenosine receptor A1 (Rattus norvegicus, UniProt P25099); experiment: Displacement of [3H]CCPA from adenosine A1 receptor in rat brain cortex; format: tissue-based
T1 sequence (P25099 whole entry): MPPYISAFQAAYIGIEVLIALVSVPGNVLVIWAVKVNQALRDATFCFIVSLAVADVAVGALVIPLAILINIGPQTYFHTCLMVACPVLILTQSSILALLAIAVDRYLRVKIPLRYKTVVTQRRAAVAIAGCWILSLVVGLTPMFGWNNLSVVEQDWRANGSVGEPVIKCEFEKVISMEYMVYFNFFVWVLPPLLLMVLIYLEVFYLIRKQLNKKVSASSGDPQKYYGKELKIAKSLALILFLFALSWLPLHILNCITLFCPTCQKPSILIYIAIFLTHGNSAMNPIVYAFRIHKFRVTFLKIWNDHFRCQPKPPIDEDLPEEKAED

Adenosine receptor A1 [2] = molecular target: T2, Adenosine receptor A1 (Homo sapiens, UniProt P30542); experiment: Displacement of [3H]CCPA from human recombinant adenosine A1 receptor
T2 sequence (P30542 whole entry): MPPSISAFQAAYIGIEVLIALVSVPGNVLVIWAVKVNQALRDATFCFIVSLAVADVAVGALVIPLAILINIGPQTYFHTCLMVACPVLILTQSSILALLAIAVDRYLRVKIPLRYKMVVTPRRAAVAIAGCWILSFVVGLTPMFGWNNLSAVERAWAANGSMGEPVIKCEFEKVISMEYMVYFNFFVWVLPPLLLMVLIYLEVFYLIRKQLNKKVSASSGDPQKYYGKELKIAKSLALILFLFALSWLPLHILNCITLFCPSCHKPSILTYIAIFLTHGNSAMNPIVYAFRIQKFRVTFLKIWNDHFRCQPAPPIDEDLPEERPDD

Adenosine receptor A2a [3] = molecular target: T3, Adenosine receptor A2a (Rattus norvegicus, UniProt P30543); experiment: Displacement of [3H]CGS21680 from adenosine A2A receptor in rat brain striatum; format: tissue-based
Adenosine receptor A2a [4] = molecular target: T4, Adenosine receptor A2a (Homo sapiens, UniProt P29274); experiment: Displacement of [3H]CGS21680 from human recombinant adenosine A2A receptor
Adenosine receptor A2b = molecular target: T5, Adenosine receptor A2b (Homo sapiens, UniProt P29275); experiment: Displacement of [3H]PSB-603 from human recombinant adenosine A2B receptor expressed in CHO cells after 75 mins by liquid scintillation assay; format: cell-based
T5 sequence (P29275 whole entry): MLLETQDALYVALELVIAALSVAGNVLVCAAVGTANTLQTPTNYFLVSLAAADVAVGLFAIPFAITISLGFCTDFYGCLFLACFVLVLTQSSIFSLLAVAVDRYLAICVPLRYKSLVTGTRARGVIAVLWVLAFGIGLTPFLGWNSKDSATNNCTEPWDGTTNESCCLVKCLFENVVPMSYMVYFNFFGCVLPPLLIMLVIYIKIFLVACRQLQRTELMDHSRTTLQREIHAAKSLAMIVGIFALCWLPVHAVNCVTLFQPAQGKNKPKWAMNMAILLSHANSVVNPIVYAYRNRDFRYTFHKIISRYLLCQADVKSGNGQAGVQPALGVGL

Adenosine receptor A3 [5] = molecular target: T6, Adenosine receptor A3 (Homo sapiens, UniProt P0DMS8); experiment: Displacement of [3H]PSB-11 from human recombinant adenosine A3 receptor expressed in CHO cells; format: cell-based
T6 sequence (P0DMS8 whole entry): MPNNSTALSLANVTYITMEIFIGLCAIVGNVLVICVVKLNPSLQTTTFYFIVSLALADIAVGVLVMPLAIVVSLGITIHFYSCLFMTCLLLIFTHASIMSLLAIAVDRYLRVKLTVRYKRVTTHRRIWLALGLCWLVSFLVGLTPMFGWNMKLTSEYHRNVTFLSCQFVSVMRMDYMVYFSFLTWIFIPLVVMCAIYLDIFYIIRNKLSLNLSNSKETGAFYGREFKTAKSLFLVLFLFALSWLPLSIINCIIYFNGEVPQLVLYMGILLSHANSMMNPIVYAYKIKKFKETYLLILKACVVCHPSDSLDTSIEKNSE
Summary of the method: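 Competition binding at human recombinant A3 receptor with [3H]PSB-11 as radioligand; Ki reported as mean ± SEM from three experiments.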

Adenosine receptor A3 [6] = molecular target: T6, Adenosine receptor A3; experiment: Displacement of [3H]NECA from human recombinant adenosine A3 receptor
Adenosine receptor A2a [7] = molecular target: T4, Adenosine receptor A2a; experiment: Agonist activity at human adenosine A2A receptor expressed in CHO-K1 cells by cAMP accumulation assay; format: functional, cell-based
[8] = molecular target: T7, Adenosine receptor A2b (Rattus norvegicus) (UniProt P29276); experiment: Antagonist activity at adenosine A2B receptor in Wistar rat ileum/jejunum segment assessed as reversal of TNBS-induced inhibition of Ach-induced contraction at 10 uM after 30 mins; format: functional, tissue-based; design: scale not given: the % may be the effect or the level left
T7 sequence (whole entry): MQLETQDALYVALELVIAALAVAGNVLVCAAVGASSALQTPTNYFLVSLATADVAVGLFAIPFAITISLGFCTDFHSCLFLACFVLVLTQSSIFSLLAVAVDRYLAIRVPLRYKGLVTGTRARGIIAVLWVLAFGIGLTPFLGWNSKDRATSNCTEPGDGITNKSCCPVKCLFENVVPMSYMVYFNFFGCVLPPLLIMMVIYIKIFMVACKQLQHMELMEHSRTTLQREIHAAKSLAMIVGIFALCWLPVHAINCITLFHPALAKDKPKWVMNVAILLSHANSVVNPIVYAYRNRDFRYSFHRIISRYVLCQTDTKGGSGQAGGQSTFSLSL
Summary of the method: (§1)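 Ex vivo rat ileum/jejunum segments; contractions evoked by acetylcholine 1 mM, expressed as % of Ach contraction without drug (100%). Acute inflammation induced by TNBS 10 mM, with the A2B antagonist (1–100 μM) preincubated alongside TNBS. Means ± SEM of seven experiments.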

[9] = molecular target: T7, Adenosine receptor A2b (Rattus norvegicus); experiment: Antagonist activity at adenosine A2B receptor in Wistar rat ileum/jejunum segment assessed as reversal of TNBS-induced inhibition of Ach-induced contraction at 100 uM after 30 mins; format: functional, tissue-based; design: scale not given: the % may be the effect or the level left; summary of the method: as §1
[10] = molecular target: T7, Adenosine receptor A2b (Rattus norvegicus); experiment: Antagonist activity at adenosine A2B receptor in Wistar rat ileum/jejunum segment assessed as reversal of TNBS-induced inhibition of Ach-induced contraction after 30 mins; format: functional, tissue-based; summary of the method: as §1
Adenosine receptor A2a [11] = molecular target: T3, Adenosine receptor A2a; experiment: Displacement of [3H]MSX-2 from adenosine A2A receptor in rat brain striatum; format: tissue-based

T3 sequence (P30543 whole entry): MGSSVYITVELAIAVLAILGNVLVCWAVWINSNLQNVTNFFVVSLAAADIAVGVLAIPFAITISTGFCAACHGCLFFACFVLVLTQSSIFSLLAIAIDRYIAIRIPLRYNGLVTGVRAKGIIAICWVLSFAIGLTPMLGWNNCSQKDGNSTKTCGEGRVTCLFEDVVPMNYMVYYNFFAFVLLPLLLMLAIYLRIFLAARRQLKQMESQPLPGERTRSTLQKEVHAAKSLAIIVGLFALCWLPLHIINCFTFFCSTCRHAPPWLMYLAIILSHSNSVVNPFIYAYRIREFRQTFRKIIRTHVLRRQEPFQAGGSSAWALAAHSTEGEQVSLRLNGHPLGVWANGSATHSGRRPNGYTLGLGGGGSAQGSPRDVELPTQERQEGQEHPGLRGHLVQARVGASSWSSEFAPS
T4 sequence (P29274 whole entry): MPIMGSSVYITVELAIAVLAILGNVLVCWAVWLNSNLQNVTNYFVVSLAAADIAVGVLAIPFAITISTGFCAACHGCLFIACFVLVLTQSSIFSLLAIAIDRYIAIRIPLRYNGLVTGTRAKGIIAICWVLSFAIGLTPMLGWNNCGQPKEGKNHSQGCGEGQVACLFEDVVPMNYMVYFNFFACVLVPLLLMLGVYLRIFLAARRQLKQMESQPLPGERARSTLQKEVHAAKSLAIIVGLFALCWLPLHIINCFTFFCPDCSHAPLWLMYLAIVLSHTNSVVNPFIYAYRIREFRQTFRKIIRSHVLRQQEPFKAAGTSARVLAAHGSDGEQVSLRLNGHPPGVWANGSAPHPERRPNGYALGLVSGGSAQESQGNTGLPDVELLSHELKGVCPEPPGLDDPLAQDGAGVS

Ki (Adenosine receptor A1 [1]) [nM] | Ki (Adenosine receptor A1 [2]) [nM] | Ki (Adenosine receptor A2a [3]) [nM] | Ki (Adenosine receptor A2a [4]) [nM] | Ki (Adenosine receptor A2b) [nM] | Ki (Adenosine receptor A3 [5]) [nM] | Ki (Adenosine receptor A3 [6]) [nM] | EC50 (Adenosine receptor A2a [7]) [nM] | Activity [8] [%] | Activity [9] [%] | Activity [10] | Ki (Adenosine receptor A2a [11]) [nM] | Structure (SMILES)
1010 | 404 | 152 | ≥ 10000 | > 10000 | > 10000 | > 1000 |  |  |  |  |  | Nc1nc(SCCc2ccc(C(=O)O)cc2)nc2c1ncn2[C@@H]1O[C@H](CO)[C@@H](O)[C@H]1O
≥ 10000 | 541 | 44.4 | 360 | > 10000 | > 10000 | > 1000 | 117 |  |  |  |  | Nc1nc(SCCc2ccc(S(=O)(=O)O)cc2)nc2c1ncn2[C@@H]1O[C@H](CO)[C@@H](O)[C@H]1O
1800 | 545 | > 10000 | > 10000 |  | > 10000 |  |  |  |  |  |  | Nc1nc(S(=O)(=O)CCc2ccc(S(=O)(=O)O)cc2)nc2c1ncn2[C@@H]1O[C@H](CO)[C@@H](O)[C@H]1O
 |  |  |  |  |  |  |  | 53.3 | 86.1 | Dose-dependent effect |  | CCCn1c(=O)[nH]c2nc(-c3ccc(S(=O)(=O)N4CCN(Cc5ccccc5)CC4)cc3)[nH]c2c1=O
1930 |  |  | > 10000 |  | > 10000 |  |  |  |  |  | > 10000 | Nc1nc(SCC(=O)O)nc2c1ncn2[C@@H]1O[C@H](CO)[C@@H](O)[C@H]1O
